Source: PubChem BioAssay (Broad Institute)
ARNT-TACC3 inh = disrupts binding between human ARNT and TACC3; Q9Y6A5; AlphaScreen His-ARNT PAS-B/GST-TACC3 binding, luminescence; TACC3 fragment carries E629A point mutation; inhibition, % at 9.99 µM; 390,000 compounds, 0.66% hits; AID 623870;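 active means mean inhibition of replicates at least 50% and at least half of replicates each reaching 50%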;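 further: 0% = complete ARNT plus TACC3 wells and 100% = ARNT alone without TACC3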
MLL AF4-AF9 inh = MLL-AF4/AF9 protein interaction inhibition | P42568 | 350,000 compounds, 0.47% hits | AlphaScreen, biotin-AF4 peptide binding to FLAG-AF9 | inhibition, % at 10 µM | AID 651704;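 active means every replicate reaching a set inhibition limit, whatever the replicate mean, cut at about 25% in these data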;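 further: 0% = plate neutral control median and 100% = total signal loss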
PDI turbidity = PDI (human) enzyme inhibition | PDI insulin aggregation turbidity, A650, 90 min | inhibition, % at 10 µM | 350,000 compounds, 0.052% hits | AID 588391;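 active means mean inhibition across replicates of 30% or more, whatever share of single replicates reach that level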
ERp5 block = blocks human ERp5 reductase activity on insulin; Q15084; ERp5 insulin aggregation, absorbance 650 nm, 90 min; inhibition, % at 9.99 µM; 350,000 compounds, 0.05% hits; AID 651711;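 active means mean replicate inhibition above about 25%, with every replicate also reaching it, limit read from the data, passing the limit was not always enough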
Target sequence (Q15084 whole entry, looked up): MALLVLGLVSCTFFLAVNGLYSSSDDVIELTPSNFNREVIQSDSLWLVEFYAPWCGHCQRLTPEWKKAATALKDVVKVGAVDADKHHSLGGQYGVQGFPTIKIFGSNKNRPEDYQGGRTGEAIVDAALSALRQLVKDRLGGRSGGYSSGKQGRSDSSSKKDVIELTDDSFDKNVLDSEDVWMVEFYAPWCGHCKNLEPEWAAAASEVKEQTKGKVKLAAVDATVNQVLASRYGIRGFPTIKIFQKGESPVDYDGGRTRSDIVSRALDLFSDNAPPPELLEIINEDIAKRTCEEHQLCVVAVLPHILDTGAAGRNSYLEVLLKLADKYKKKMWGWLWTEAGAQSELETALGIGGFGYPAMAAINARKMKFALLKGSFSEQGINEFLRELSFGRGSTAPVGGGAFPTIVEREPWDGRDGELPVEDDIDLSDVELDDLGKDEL
FGF22 binding = binders of recombinant human FGF22 by thermal shift; SYPRO orange fluorescence; percent of sucrose octasulfate shift, DMSO zero; activity (Tm shift, normalised), % at 9.99 µM; Q9HCT0; AID 651658; 340,000 compounds, 1.5% hits;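 active means mean Tm shift, scaled 0 neutral to 100 positive control, at about 1.3% or above, every replicate too, limit read from the data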
Target sequence (Q9HCT0 whole entry, looked up): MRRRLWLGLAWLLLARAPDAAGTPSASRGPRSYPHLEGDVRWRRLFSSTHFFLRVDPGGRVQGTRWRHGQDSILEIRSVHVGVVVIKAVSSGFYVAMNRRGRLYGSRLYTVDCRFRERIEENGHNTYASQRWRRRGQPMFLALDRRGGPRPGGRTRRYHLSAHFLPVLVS
FN deposit inh = fibronectin deposition inhibition; inhibition, % at 12.6 µM; AID 743247; AH1F fibroblasts, Alexa488-fibronectin deposition fluorescence, overnight; 350,000 compounds, 0.086% hits;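 active means mean inhibition across replicates of 30% or more, regardless of how many single replicates reach that level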;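 further: positive control wells lacked labelled fibronectin entirely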
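Material: AH1F fibroblast monolayer depositing Alexa488-labelled fibronectin into matrix | Input: 10000 AH1F cells/well | Medium: DMEM plus 2% serum, read in PBS | Reagent: Alexa488-fibronectin, 24 nM final in well | Compound dosing: One dose per compound, pinned | Schedule: 1 h adhesion, overnight exposure | Measured by: Fluorescence at 485 nm excitation, 525 nm emission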
Active calls of the source: *; ? = inconclusive; / = not tested or not shown; ! = repeats disagree. Most compounds without a hit are left out; they make up all but 2.1% or so of the library.

SMILES	ARNT-TACC3 inh	MLL AF4-AF9 inh	PDI turbidity	ERp5 block	FGF22 binding	FN deposit inh
Cc1ccc(-c2cnc3c(c2)C(=O)N([C@H](C)CO)C[C@@H](C)[C@H](CN(C)C(=O)c2ccc(F)cc2)O3)cc1	-1.0	2.2	/	0.7	-0.4	/
Cc1cc(=O)[nH]c(SCc2cccc3ccccc23)n1	-14.7	-3.8	-6.1	2.0	-0.2	3.1
C[C@@H]1CN([C@@H](C)CO)C(=O)c2cc(NC(=O)CCC(F)(F)F)ccc2O[C@@H](C)CCCCO[C@@H]1CN(C)C(=O)C1CCCCC1	-5.7	-2.5	/	-3.8	-0.3	/
N#CCCN1CCN(Cn2c3ccccc3c3ccccc32)CC1	-3.5	/	-1.8	/	/	/
O=C(O)CCCN1C(=O)c2ccc(C(=O)c3cccc([N+](=O)[O-])c3)cc2C1=O	5.8	-1.0	-2.8	-4.5	43.3*	7.6
Cc1cc(S(=O)(=O)NCc2cccnc2)ccc1F	-7.1	0.4	-5.2	-0.4	0.5	2.3
O=c1ccc(-c2nc3cc(Cl)ccc3n2Cc2ccccc2)c[nH]1	6.1	1.4	13.8	-1.6	/	1.5
Cc1cc(C)c(S(=O)(=O)N2CCCOC2CNC(=O)C(=O)NCCCn2ccnc2)c(C)c1 (stereo not given)	-17.0	1.9	1.1	2.6	-0.2	3.5
Nc1nnc(SCCOc2ccccc2)s1	0.4	6.2	7.7	6.1	0.3	/
O=C(N/N=C1/CCCc2ccccc21)c1cc([N+](=O)[O-])cc([N+](=O)[O-])c1	/	-0.5	/	-2.4	42.9*	-20.0
COc1cc(CC(NC(C)=O)C(=O)NC2CCN(C(=O)c3cc(OC)c(OC)c(OC)c3)CC2)cc(OC)c1 (stereo not given)	-6.1	-3.3	-5.9	0.8	42.9*	10.2
CCC(=O)N1[C@@H](CO)[C@H](c2ccccc2)[C@@H]1CN(C)C(=O)CN1CCOCC1	1.6	-1.8	/	-2.1	0.7	-2.3
Cc1cccc2c1-c1sc(C(=O)Nc3ccccc3N3CCN(C)CC3)cc1CO2	45.1*	?	-2.4	-5.8	-0.1	5.4
CCOC(=O)c1ccc(NC(=O)c2cc3c(s2)CCC3)cc1	4.5	-0.3	-3.7	2.7	44.6*	-10.6
CCOC(=O)c1cnc2nc(C)nn2c1N	-5.3	-1.8	-2.3	2.6	43.4*	-1.2
COCCN=c1scc(-c2cccs2)n1/N=C/c1ccc(O)c(O)c1O	63.6*	53.3*	0.0	1.4	89.0*	7.2
C[C@@H]1CCCCO[C@@H](CN(C)C(=O)Cc2ccccc2)[C@@H](C)CN([C@@H](C)CO)C(=O)c2cc(NS(=O)(=O)c3cn(C)cn3)ccc2O1	-5.3	0.6	/	-6.3	0.0	/
CC(C)(C)c1ccc(-n2nc(C#N)c(Cl)cc2=O)cc1	/	4.2	-14.3	-0.1	0.3	30.1*
O=C(Nc1ccc(S(=O)(=O)N2CCCC2)cc1)N1c2ccccc2Sc2ccccc21	-16.0	2.4	3.8	3.6	2.3*	/
CSc1ncccc1C(=O)NCCc1ccccc1	-1.9	-1.8	-3.9	2.9	43.2*	-5.9
CN(C)CCCNC(=O)[C@@H]1[C@@H](CO)[C@@H]2Cn3c(ccc(-c4cccc(F)c4)c3=O)[C@H]1N2	/	10.2	/	-0.3	/	/
C[C@H](CO)N1C[C@H](C)[C@H](CN(C)Cc2ccc(Cl)c(Cl)c2)Oc2ccc(N(C)C)cc2C1=O	8.8	31.9*	/	-2.6	-0.7	-18.4
CC(=O)Nc1ccccc1OCC(=O)NCC(F)(F)F	-2.1	-2.1	6.9	5.9	43.9*	1.8
C[C@H]1CN([C@@H](C)CO)C(=O)c2cccc(NC(=O)c3nc4ccccc4s3)c2O[C@H]1CN(C)Cc1ccc(C(=O)Nc2ccccc2N)cc1	/	-3.0	/	/	/	19.4
CCC(=O)N1C[C@H](C)[C@@H](OC)CN(C)C(=O)c2ccc(NC(=O)c3cc(C)on3)cc2OC[C@@H]1C	19.7	/	/	/	/	1.6
SMILES	ARNT-TACC3 inh	MLL AF4-AF9 inh	PDI turbidity	ERp5 block	FGF22 binding	FN deposit inh
Oc1c(Br)cc(Br)cc1C=NCc1ccc(F)cc1	-1.7	0.7	1.1	1.8	43.4*	7.0
COc1ccc(NC(=O)N(C)C[C@H]2OCCCC[C@@H](C)Oc3ccc(NC(=O)c4ccncc4)cc3C(=O)N([C@@H](C)CO)C[C@@H]2C)cc1	6.1	/	/	/	-0.1	-15.0
O=C(N/N=C1\CCCc2oc(C(=O)O)cc21)c1ccccc1	/	1.4	9.8	-1.8	43.2*	-24.8
CO[C@@H]1CN(C)C(=O)c2ccc(NC(=O)C3CCCC3)cc2OC[C@H](C)N(CC2CC2)C[C@@H]1C	-5.9	-1.3	/	-2.8	0.1	-16.5
CN(C)c1ncc(S(=O)(=O)c2ccccc2)c(N)n1	-3.0	-2.6	7.3	3.3	43.6*	-0.7
CCOc1cc(/C=C2\C(=O)N(c3ccc(C(N)=O)cc3)N=C2C)ccc1OC(=O)c1cccs1	14.3*	/	-18.4	/	/	/
O=C(N/N=C/c1ccccn1)c1cc(C2CC2)[nH]n1	48.3*	0.4	3.3	1.5	0.2	4.1
O=C(CN1CCOCC1)N[C@H]1CC[C@H](CCNC(=O)C2CCC2)O[C@H]1CO	21.5	43.3*	/	1.0	-0.3	-11.7
COC(=O)C[C@H]1CC[C@H]2[C@@H](COc3ccc(NS(C)(=O)=O)cc3C(=O)N2C)O1	/	-3.7	/	-4.5	/	-0.6
COc1ccc(NS(=O)(=O)c2cc([N+](=O)[O-])ccc2N/N=C/c2c(C)[nH]c3ccccc23)cc1	-2.1	5.2	-6.2	3.2	0.3	-5.8
CCNC(=O)C[C@@H]1C=C[C@@H](NS(=O)(=O)c2ccc(C)cc2)[C@@H](CO)O1	-7.1	-0.7	/	0.4	0.0	4.6
COc1ccc(-c2nc(CN3CCN(c4cc(C)nc(C)c4)CC3)c(C)o2)c2ccccc12	28.9	25.7*	8.7	1.6	0.2	4.8
COc1ccc(C(=O)/C=C/c2ccc(O)cc2)cc1	1.3	-2.2	/	1.7	2.7*	/
CCOc1ccc(-c2c(C(=O)N/N=C/c3c[nH]c4ccccc34)nnn2-c2nonc2N)cc1	-8.9	-16.4	15.1	7.2	43.0*	-9.2
Cc1ccccc1S(=O)(=O)N1CCCCN2[C@H](CO)[C@@H](c3ccc(-c4cncnc4)cc3)[C@@H]2C1	-2.6	-5.5	/	6.5	-0.4	/
C[C@H]1CN([C@@H](C)CO)C(=O)c2cc(NC(=O)Cn3cnnn3)ccc2O[C@@H]1CN(C)Cc1ccc(Oc2ccccc2)cc1	11.1	6.5	/	-1.9	0.2	/
CCCC(=O)Nc1ccc(Cl)c(NC(=O)c2ccco2)c1	/	/	-1.9	/	/	/
C[C@@H]1CN([C@@H](C)CO)C(=O)Cc2cc(NS(=O)(=O)c3ccccc3)ccc2O[C@H]1CN(C)Cc1ccc2c(c1)OCO2	3.7	12.5	/	-4.4	-0.2	-0.8
Cn1c(N)c(S(=O)(=O)NCc2ccc(Cl)cc2)c(=O)n(C)c1=O	2.7	-0.5	0.5	2.9	43.6*	-13.6
COc1ccc(CCNC(=O)CCCNC(=O)Cn2cnc3sc(C)c(C)c3c2=O)cc1OC	-8.4	-0.3	4.9	7.3	43.5*	-10.2
O=c1c(Cc2ccccc2)c(O)ccn1CCc1cnc[nH]1	-5.1	0.9	4.5	-4.1	-0.1	/
